Tested on: Fibroblast
Assay: Multiplex assay against human fibroblast
Type: toxicity, cell-based
In short: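 At seeding, live cells were stained with Hoechst33342, BioTracker Green Microtubule Cytoskeleton Dye, MitoTracker Red and Annexin V Alexa Fluor 680. After compound addition they were imaged on a CQ1 microscope at 37°C and 5% CO2, and CellPathfinder machine-learning gating sorted them into Hoechst high-intensity objects or normal cells, with normal cells further split into healthy, pyknosed or fragmented nuclei and pyknosed cells into mitotic or apoptotic. Tubulin, mitochondrial-mass and membrane-permeability phenotypes are given as per cents of cells with healthy nuclei.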

[1] = 12 h, 1 µM, compound concentration 1 uM, replicate 1
[2] = 12 h, 1 µM, compound concentration 1 uM, replicate 2
[3] = 12 h, 10 µM, compound concentration 10 uM, replicate 1
[4] = 12 h, 10 µM, compound concentration 10 uM, replicate 2
[5] = 24 h, 1 µM, compound concentration 1 uM, replicate 1
[6] = 24 h, 1 µM, compound concentration 1 uM, replicate 2
[7] = 24 h, 10 µM, compound concentration 10 uM, replicate 1
[8] = 24 h, 10 µM, compound concentration 10 uM, replicate 2
[9] = 48 h, 1 µM, compound concentration 1 uM, replicate 1
[10] = 48 h, 1 µM, compound concentration 1 uM, replicate 2
[11] = 48 h, 10 µM, compound concentration 10 uM, replicate 1
[12] = 48 h, 10 µM, compound concentration 10 uM, replicate 2

## C[C@@H]1C[C@H]2[C@@H]3CCC4=CC(=O)C=C[C@]4(C)[C@@]3(F)[C@@H](O)C[C@]2(C)[C@@]1(O)C(=O)CO [DEXAMETHASONE]
[1]
  Population Apoptotic (%): 62%
  Population Fragmented Nuclei (%): 18%
  Population Healthy Nuclei (%): 66%
  Population Hoechst High Intensity Objects (%): 7%
  Population Membrane Permeable-Phenotype (%): 0%
  Population Mitochondria Different-Phenotype (%): 2%
  Population Mitotic Cells (%): 37%
  Population Normal (%): 92%
  Population Pyknosed Nuclei (%): 15%
  Population Tubulin-Different-Phenotype (%): 26%
[2]
  Population Apoptotic (%): 38%
  Population Fragmented Nuclei (%): 30%
  Population Healthy Nuclei (%): 48%
  Population Hoechst High Intensity Objects (%): 3%
  Population Membrane Permeable-Phenotype (%): 9%
  Population Mitochondria Different-Phenotype (%): 4%
  Population Mitotic Cells (%): 61%
  Population Normal (%): 96%
  Population Pyknosed Nuclei (%): 20%
  Population Tubulin-Different-Phenotype (%): 52%
[3]
  Population Apoptotic (%): 35%
  Population Fragmented Nuclei (%): 20%
  Population Healthy Nuclei (%): 65%
  Population Hoechst High Intensity Objects (%): 2%
  Population Membrane Permeable-Phenotype (%): 1%
  Population Mitochondria Different-Phenotype (%): 5%
  Population Mitotic Cells (%): 65%
  Population Normal (%): 98%
  Population Pyknosed Nuclei (%): 13%
  Population Tubulin-Different-Phenotype (%): 22%
[4]
  Population Apoptotic (%): 30%
  Population Fragmented Nuclei (%): 24%
  Population Healthy Nuclei (%): 52%
  Population Hoechst High Intensity Objects (%): 6%
  Population Membrane Permeable-Phenotype (%): 4%
  Population Mitochondria Different-Phenotype (%): 2%
  Population Mitotic Cells (%): 69%
  Population Normal (%): 93%
  Population Pyknosed Nuclei (%): 23%
  Population Tubulin-Different-Phenotype (%): 53%
[5]
  Population Apoptotic (%): 48%
  Population Fragmented Nuclei (%): 14%
  Population Healthy Nuclei (%): 68%
  Population Hoechst High Intensity Objects (%): 5%
  Population Membrane Permeable-Phenotype (%): 1%
  Population Mitochondria Different-Phenotype (%): 3%
  Population Mitotic Cells (%): 52%
  Population Normal (%): 94%
  Population Pyknosed Nuclei (%): 17%
  Population Tubulin-Different-Phenotype (%): 26%
[6]
  Population Apoptotic (%): 31%
  Population Fragmented Nuclei (%): 29%
  Population Healthy Nuclei (%): 50%
  Population Hoechst High Intensity Objects (%): 6%
  Population Membrane Permeable-Phenotype (%): 4%
  Population Mitochondria Different-Phenotype (%): 1%
  Population Mitotic Cells (%): 68%
  Population Normal (%): 93%
  Population Pyknosed Nuclei (%): 19%
  Population Tubulin-Different-Phenotype (%): 53%
[7]
  Population Apoptotic (%): 42%
  Population Fragmented Nuclei (%): 15%
  Population Healthy Nuclei (%): 65%
  Population Hoechst High Intensity Objects (%): 3%
  Population Membrane Permeable-Phenotype (%): 1%
  Population Mitochondria Different-Phenotype (%): 6%
  Population Mitotic Cells (%): 57%
  Population Normal (%): 96%
  Population Pyknosed Nuclei (%): 18%
  Population Tubulin-Different-Phenotype (%): 22%
[8]
  Population Apoptotic (%): 30%
  Population Fragmented Nuclei (%): 30%
  Population Healthy Nuclei (%): 44%
  Population Hoechst High Intensity Objects (%): 6%
  Population Membrane Permeable-Phenotype (%): 10%
  Population Mitochondria Different-Phenotype (%): 2%
  Population Mitotic Cells (%): 69%
  Population Normal (%): 93%
  Population Pyknosed Nuclei (%): 24%
  Population Tubulin-Different-Phenotype (%): 45%
[9]
  Population Apoptotic (%): 46%
  Population Fragmented Nuclei (%): 22%
  Population Healthy Nuclei (%): 52%
  Population Hoechst High Intensity Objects (%): 6%
  Population Membrane Permeable-Phenotype (%): 2%
  Population Mitochondria Different-Phenotype (%): 4%
  Population Mitotic Cells (%): 53%
  Population Normal (%): 93%
  Population Pyknosed Nuclei (%): 24%
  Population Tubulin-Different-Phenotype (%): 34%
[10]
  Population Apoptotic (%): 37%
  Population Fragmented Nuclei (%): 38%
  Population Healthy Nuclei (%): 46%
  Population Hoechst High Intensity Objects (%): 4%
  Population Membrane Permeable-Phenotype (%): 4%
  Population Mitotic Cells (%): 62%
  Population Normal (%): 95%
  Population Pyknosed Nuclei (%): 14%
  Population Tubulin-Different-Phenotype (%): 53%
[11]
  Population Apoptotic (%): 50%
  Population Fragmented Nuclei (%): 22%
  Population Healthy Nuclei (%): 55%
  Population Hoechst High Intensity Objects (%): 4%
  Population Membrane Permeable-Phenotype (%): 0%
  Population Mitochondria Different-Phenotype (%): 7%
  Population Mitotic Cells (%): 50%
  Population Normal (%): 95%
  Population Pyknosed Nuclei (%): 22%
  Population Tubulin-Different-Phenotype (%): 19%
[12]
  Population Apoptotic (%): 37%
  Population Fragmented Nuclei (%): 36%
  Population Healthy Nuclei (%): 43%
  Population Hoechst High Intensity Objects (%): 7%
  Population Membrane Permeable-Phenotype (%): 10%
  Population Mitochondria Different-Phenotype (%): 0%
  Population Mitotic Cells (%): 62%
  Population Normal (%): 92%
  Population Pyknosed Nuclei (%): 20%
  Population Tubulin-Different-Phenotype (%): 39%

## CSCC[C@H](NC=O)C(=O)N[C@@H](CC(C)C)C(=O)N[C@@H](Cc1ccccc1)C(=O)O
[1]
  Population Fragmented Nuclei (%): 18%
  Population Healthy Nuclei (%): 69%
  Population Mitochondria Different-Phenotype (%): 3%
  Population Tubulin-Different-Phenotype (%): 26%
  Total Cell Count: 182
[2]
  Population Fragmented Nuclei (%): 29%
  Population Healthy Nuclei (%): 51%
  Population Mitochondria Different-Phenotype (%): 4%
  Population Tubulin-Different-Phenotype (%): 39%
  Total Cell Count: 175
[3]
  Population Mitochondria Different-Phenotype (%): 5%
  Population Tubulin-Different-Phenotype (%): 24%
  Total Cell Count: 112
[4]
  Population Fragmented Nuclei (%): 27%
  Population Healthy Nuclei (%): 39%
  Population Hoechst High Intensity Objects (%): 38%
  Population Membrane Permeable-Phenotype (%): 9%
  Population Mitochondria Different-Phenotype (%): 3%
  Population Normal (%): 61%
  Population Tubulin-Different-Phenotype (%): 35%
  Total Cell Count: 315
[5]
  Population Healthy Nuclei (%): 73%
  Population Mitochondria Different-Phenotype (%): 4%
  Population Tubulin-Different-Phenotype (%): 18%
  Total Cell Count: 173
[6]
  Population Fragmented Nuclei (%): 35%
  Population Healthy Nuclei (%): 46%
  Population Hoechst High Intensity Objects (%): 7%
  Population Mitochondria Different-Phenotype (%): 9%
  Population Normal (%): 92%
  Population Tubulin-Different-Phenotype (%): 43%
  Total Cell Count: 179
[7]
  Population Fragmented Nuclei (%): 19%
  Population Membrane Permeable-Phenotype (%): 3%
  Population Mitochondria Different-Phenotype (%): 7%
  Population Tubulin-Different-Phenotype (%): 25%
  Total Cell Count: 107
[8]
  Population Healthy Nuclei (%): 38%
  Population Hoechst High Intensity Objects (%): 32%
  Population Mitochondria Different-Phenotype (%): 10%
  Population Normal (%): 67%
  Population Tubulin-Different-Phenotype (%): 47%
  Total Cell Count: 230
[9]
  Population Fragmented Nuclei (%): 16%
  Population Healthy Nuclei (%): 69%
  Population Mitochondria Different-Phenotype (%): 1%
  Population Tubulin-Different-Phenotype (%): 21%
  Total Cell Count: 184
[10]
  Population Fragmented Nuclei (%): 36%
  Population Healthy Nuclei (%): 47%
  Population Mitochondria Different-Phenotype (%): 8%
  Population Tubulin-Different-Phenotype (%): 54%
  Total Cell Count: 174
[11]
  Population Fragmented Nuclei (%): 18%
  Population Mitochondria Different-Phenotype (%): 4%
  Population Tubulin-Different-Phenotype (%): 24%
  Total Cell Count: 110
[12]
  Population Healthy Nuclei (%): 44%
  Population Hoechst High Intensity Objects (%): 29%
  Population Membrane Permeable-Phenotype (%): 4%
  Population Mitochondria Different-Phenotype (%): 1%
  Population Normal (%): 70%
  Population Tubulin-Different-Phenotype (%): 47%
  Total Cell Count: 231

— ChEMBL document CHEMBL5058577, “EUbOPEN Chemogenomics Library 2 (Multiplex)” (2022)
